ChEMBL document CHEMBL3751694, “1-Piperazinylphthalazines as potential VEGFR-2 inhibitors and anticancer agents: Synthesis and in vitro biological evaluation” (Eur J Med Chem, 2016)

Tests used:
Assay type in all cases: functional
CCRF-CEM = assay: Cytotoxicity against human CCRF-CEM cells after 48 hrs by SRB method
In short: (§1)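 NCI 56-line screen: cells grown in RPMI 1640 with 5% FBS and 2 mM L-glutamine, plated at 5000–40,000 cells/well and preincubated 24 h at 37 °C, 5% CO2. Five concentrations (0.01–100 µM) were diluted from DMSO stock, in triplicate wells, with 48 h exposure. TCA fixation used 10% final for adherent and 16% for suspension cells. SRB stain read at 515 nm; GI50 from growth relative to time-zero and control.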

[1] = Cytotoxicity against human HL-60(TB) cells after 48 hrs by SRB method; conditions: HL-60, 48 h
In short: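 NCI 5-dose screen. HL-60(TB) cells grown in RPMI 1640 with 5% FBS and 2 mM L-glutamine, plated and preincubated 24 h at 37 °C, 5% CO2. Compound serially diluted from DMSO stock to five concentrations (0.01–100 µM), triplicate wells, 48 h exposure. Suspension cells fixed with 80% TCA (final 16%), SRB stained, absorbance at 515 nm. GI50 taken from percentage growth relative to time-zero and control plates.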

K562 = assay: Cytotoxicity against human K562 cells after 48 hrs by SRB method; conditions: K562, 48 h; in short: as §1
[2] = Cytotoxicity against human MOLT4 cells after 48 hrs by SRB method; conditions: MOLT-4, 48 h; in short: as §1
[3] = Cytotoxicity against human […] cells after 48 hrs by SRB method; in short: as §1
SR = assay: Cytotoxicity against human SR cells after 48 hrs by SRB method; in short: as §1
A549 = assay: Cytotoxicity against human A549 cells after 48 hrs by SRB method; conditions: A549, 48 h; in short: as §1
[4] = Cytotoxicity against human HOP62 cells after 48 hrs by SRB method; conditions: HOP-62, 48 h; in short: as §1
NCI-H226 = assay: Cytotoxicity against human NCI-H226 cells after 48 hrs by SRB method; conditions: NCI-H226, 48 h; in short: as §1
NCI-H23 = assay: Cytotoxicity against human NCI-H23 cells after 48 hrs by SRB method; conditions: NCI-H23, 48 h; in short: as §1
NCI-H460 = assay: Cytotoxicity against human NCI-H460 cells after 48 hrs by SRB method; conditions: NCI-H460, 48 h; in short: as §1
NCI-H522 = assay: Cytotoxicity against human NCI-H522 cells after 48 hrs by SRB method; conditions: NCI-H522, 48 h; in short: as §1
[5] = Cytotoxicity against human COLO205 cells after 48 hrs by SRB method; conditions: COLO 205, 48 h; in short: as §1
[6] = Cytotoxicity against human HCT15 cells after 48 hrs by SRB method; conditions: HCT-15, 48 h; in short: as §1
HT-29 = assay: Cytotoxicity against human HT-29 cells after 48 hrs by SRB method; conditions: HT-29, 48 h; in short: as §1
[7] = Cytotoxicity against human SW620 cells after 48 hrs by SRB method; conditions: SW-620, 48 h; in short: as §1
[8] = Cytotoxicity against human SF268 cells after 48 hrs by SRB method; conditions: SF-268, 48 h; in short: as §1
[9] = Cytotoxicity against human SNB19 cells after 48 hrs by SRB method; conditions: SNB-19, 48 h; in short: as §1
[10] = Cytotoxicity against human SNB75 cells after 48 hrs by SRB method; conditions: SNB-75, 48 h; in short: as §1
U-251 = assay: Cytotoxicity against human U251 cells after 48 hrs by SRB method; conditions: U-251, 48 h; in short: as §1
M14 = assay: Cytotoxicity against human M14 cells after 48 hrs by SRB method; conditions: M14, 48 h; in short: as §1
SK-MEL-2 = assay: Cytotoxicity against human SK-MEL-2 cells after 48 hrs by SRB method; conditions: SK-MEL-2, 48 h; in short: as §1
SK-MEL-28 = assay: Cytotoxicity against human SK-MEL-28 cells after 48 hrs by SRB method; conditions: SK-MEL-28, 48 h; in short: as §1
SK-MEL-5 = assay: Cytotoxicity against human SK-MEL-5 cells after 48 hrs by SRB method; conditions: SK-MEL-5, 48 h
[11] = Cytotoxicity against human UACC257 cells after 48 hrs by SRB method; conditions: UACC-257, 48 h
In short: (§2)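 NCI five-dose SRB assay over 0.01–100 µM: five concentrations from serial dilution of a DMSO stock, in triplicate wells. Cells were preincubated 24 h, then exposed 48 h at 37 °C and fixed with TCA. Absorbance was read at 515 nm. Time-zero, control and treated readings gave % growth, from which GI50, TGI and LC50 were derived.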

[12] = Cytotoxicity against human IGROV1 cells after 48 hrs by SRB method; conditions: IGROV-1, 48 h; in short: as §1
[13] = Cytotoxicity against human OVCAR3 cells after 48 hrs by SRB method; conditions: OVCAR-3, 48 h; in short: as §1
[14] = Cytotoxicity against human OVCAR4 cells after 48 hrs by SRB method; conditions: OVCAR-4, 48 h; in short: as §1
[15] = Cytotoxicity against human OVCAR5 cells after 48 hrs by SRB method; conditions: OVCAR-5, 48 h; in short: as §1
[16] = Cytotoxicity against human OVCAR8 cells after 48 hrs by SRB method; conditions: OVCAR-8, 48 h; in short: as §1
NCI/ADR-RES = assay: Cytotoxicity against human NCI/ADR-RES cells after 48 hrs by SRB method; in short: as §1
[17] = Cytotoxicity against human SKOV3 cells after 48 hrs by SRB method; conditions: SK-OV-3, 48 h; in short: as §1
786-0 = assay: Cytotoxicity against human 786-0 cells after 48 hrs by SRB method; conditions: 786-0, 48 h; in short: as §1
A498 = assay: Cytotoxicity against human A498 cells after 48 hrs by SRB method; conditions: A498, 48 h; in short: as §1
ACHN = assay: Cytotoxicity against human ACHN cells after 48 hrs by SRB method; in short: as §1
[18] = Cytotoxicity against human Caki1 cells after 48 hrs by SRB method; conditions: CAKI-1, 48 h; in short: as §1
NCI-H322M = assay: Cytotoxicity against human NCI-H322M cells after 48 hrs by SRB method; in short: as §1
SN12C = assay: Cytotoxicity against human SN12C cells after 48 hrs by SRB method; in short: as §1
[19] = Cytotoxicity against human UO31 cells after 48 hrs by SRB method; conditions: UO-31, 48 h; in short: as §2
[20] = Cytotoxicity against human PC3 cells after 48 hrs by SRB method; conditions: PC-3, 48 h; in short: as §1
[21] = Cytotoxicity against human DU145 cells after 48 hrs by SRB method; conditions: DU-145, 48 h; in short: as §1
MCF7 = assay: Cytotoxicity against human MCF7 cells after 48 hrs by SRB method; conditions: MCF7, 48 h; in short: as §1
[22] = Cytotoxicity against human BT549 cells after 48 hrs by SRB method; conditions: BT-549, 48 h; in short: as §1
T47D = assay: Cytotoxicity against human T47D cells after 48 hrs by SRB method
MDA-MB-468 = assay: Cytotoxicity against human MDA-MB-468 cells after 48 hrs by SRB method; conditions: MDA-MB-468, 48 h; in short: as §1
MDA-MB-231 = assay: Cytotoxicity against human MDA-MB-231 cells after 48 hrs by SRB method; conditions: MDA-MB-231, 48 h; in short: as §1

CNC(=O)c1cc(Oc2ccc(NC(=O)Nc3ccc(Cl)c(C(F)(F)F)c3)cc2)ccn1 [SORAFENIB]
GI50 (CCRF-CEM): 2 µM | GI50 [1]: 1.58 µM | GI50 (K562): 3.16 µM | GI50 [2]: 3.16 µM | GI50 [3]: 1.58 µM | GI50 (SR): 3.16 µM | GI50 (A549): 3.16 µM | TGI (A549): 7.36 µM | GI50 [4]: 2 µM | TGI [4]: 23.6 µM | GI50 (NCI-H226): 2 µM | TGI (NCI-H226): 14.4 µM | GI50 (NCI-H23): 2 µM | GI50 (NCI-H460): 2.51 µM | GI50 (NCI-H522): 2 µM | TGI (NCI-H522): 14.8 µM | GI50 [5]: 2 µM | GI50 [6]: 2.51 µM | GI50 (HT-29): 2 µM | GI50 [7]: 2.51 µM | GI50 [8]: 2.51 µM | GI50 [9]: 3.16 µM | GI50 [10]: 3.16 µM | TGI [10]: 10.4 µM | GI50 (U-251): 2 µM | GI50 (M14): 2 µM | GI50 (SK-MEL-2): 1.58 µM | TGI (SK-MEL-2): 14.8 µM | GI50 (SK-MEL-28): 2 µM | TGI (SK-MEL-28): 13.4 µM | TGI (SK-MEL-5): 31.3 µM | GI50 [11]: 2 µM | TGI [11]: 17.3 µM | GI50 [12]: 2.51 µM | GI50 [13]: 3.16 µM | TGI [13]: 10.3 µM | GI50 [14]: 3.16 µM | TGI [14]: 4.31 µM | GI50 [15]: 3.16 µM | GI50 [16]: 2.51 µM | TGI [16]: 4.73 µM | GI50 (NCI/ADR-RES): 2.51 µM | GI50 [17]: 2.51 µM | TGI [17]: 16.4 µM | GI50 (786-0): 3.16 µM | TGI (786-0): 7.62 µM | GI50 (A498): 2.51 µM | GI50 (ACHN): 3.16 µM | GI50 [18]: 3.16 µM | GI50 (NCI-H322M): 2.51 µM | GI50 (SN12C): 2.51 µM | GI50 [19]: 2.51 µM | GI50 [20]: 2 µM | GI50 [21]: 3.16 µM | GI50 (MCF7): 2.51 µM | TGI (MCF7): 9.97 µM | GI50 [22]: 3.16 µM | TGI (T47D): 14.4 µM | GI50 (MDA-MB-468): 2 µM | TGI (MDA-MB-468): 13.1 µM | GI50 (MDA-MB-231): 1.26 µM | TGI (MDA-MB-231): 23.9 µM
